In ChEMBL document CHEMBL4680339, “Synthesis and bioevaluation of N-(3,4,5-trimethoxyphenyl)-1H-pyrazolo[3,4-b]pyridin-3-amines as tubulin polymerization inhibitors with anti-angiogenic effects” (Bioorg Med Chem, 2021):
Each block holds one molecule with its values, some of them ahead of it. Calls of active or inactive are those of the source. The rule behind the calls is not given here.

Experiments:
[1] = tested on: HCT-116; assay: Antiproliferative activity against human HCT-116 cells assessed as reduction in cell growth incubated for 72 hrs by MTT assay; type: functional, cell-based; settings: HCT-116, 72 h
Outline: (§1)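 Log-phase cells seeded at 5 × 10³/well and grown 24 h, then exposed to graded compound concentrations for 72 h. MTT (5 mg/mL) added for 4 h; formazan dissolved in DMSO and absorbance read at 490 nm. IC50 calculated from growth inhibition; means ± SD of triplicate experiments.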

[2] = tested on: A549; assay: Antiproliferative activity against human A549 cells assessed as reduction in cell growth incubated for 72 hrs by MTT assay; type: functional, cell-based; settings: A549, 72 h; outline: as §1
[3] = tested on: HeLa; assay: Antiproliferative activity against human HeLa cells assessed as reduction in cell growth incubated for 72 hrs by MTT assay; type: functional, cell-based; outline: as §1
[4] = tested on: MCF7; assay: Antiproliferative activity against human MCF7 cells assessed as reduction in cell growth incubated for 72 hrs by MTT assay; type: functional, cell-based; settings: MCF7, 72 h; outline: as §1
[5] = tested on: HepG2; assay: Antiproliferative activity against human HepG2 cells assessed as reduction in cell growth incubated for 72 hrs by MTT assay; type: functional, cell-based; settings: HepG2, 72 h; outline: as §1
[6] = tested on: WI-38; assay: Cytotoxicity against human WI-38 cells assessed as reduction in cell growth incubated for 72 hrs by MTT assay; type: cell-based; settings: WI-38, 72 h; outline: as §1
[7] = (§2) Inhibition of pig brain tubulin polymerization by spectrophotometric method; type: tissue-based, Sus scrofa
Outline: (§3)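 Pig brain tubulin, purified by three assembly/disassembly cycles and phosphocellulose chromatography, mixed with compound at various concentrations. Buffer: PEM (100 mM PIPES, 1 mM MgCl₂, 1 mM EGTA) with 1 mM GTP and 5% glycerol. Polymerization followed at 37 °C by light scattering at 340 nm; plateau absorbance used for calculation.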

[8] = species: Sus scrofa; assay: as §2; type: tissue-based; outline: as §3
[9] = tested on: MCF7; assay: Disruption of microtubule organization in human MCF7 cells assessed as breakage and abnormal spindle formation incubated for 6 hrs by immunofluorescence based laser scanning confocal microscopic analysis; type: functional, cell-based; settings: dose 10-100 nM
Outline: (§4)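 MCF-7 cells (3 × 10⁴) grown 24 h in confocal dishes, then treated 6 h with compound. Fixed in prewarmed 4% paraformaldehyde, permeabilized with 0.5% Triton X-100, blocked with 10% goat serum. Stained with mouse anti-tubulin (4 °C overnight), Alexa Fluor 488 secondary, and DAPI. Imaged by laser scanning confocal microscopy.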

[10] = tested on: MCF7; assay: Induction of cell cycle arrest in human MCF7 cells assessed as accumulation in G1 phase at 5 nM incubated for 24 hrs by PI staining based flow cytometry analysis (reference value: 63.70 %); type: functional
[11] = tested on: MCF7; assay: Induction of cell cycle arrest in human MCF7 cells assessed as accumulation in S phase at 5 nM incubated for 24 hrs by PI staining based flow cytometry analysis (reference value: 19.50 %); type: functional
[12] = tested on: MCF7; assay: Induction of cell cycle arrest in human MCF7 cells assessed as accumulation in G2/M phase at 5 nM incubated for 24 hrs by PI staining based flow cytometry analysis (reference value: 16.81 %); type: functional
[13] = tested on: MCF7; assay: Induction of cell cycle arrest in human MCF7 cells assessed as accumulation in G1 phase at 10 nM incubated for 24 hrs by PI staining based flow cytometry analysis (reference value: 63.70 %); type: functional
[14] = tested on: MCF7; assay: Induction of cell cycle arrest in human MCF7 cells assessed as accumulation in S phase at 10 nM incubated for 24 hrs by PI staining based flow cytometry analysis (reference value: 19.50 %); type: functional
[15] = tested on: MCF7; assay: Induction of cell cycle arrest in human MCF7 cells assessed as accumulation in G2/M phase at 10 nM incubated for 24 hrs by PI staining based flow cytometry analysis (reference value: 16.81 %); type: functional
[16] = tested on: MCF7; assay: Induction of cell cycle arrest in human MCF7 cells assessed as reduction in Cdc25c expression incubated for 24 hrs by Western blot analysis; type: functional, cell-based; settings: dose 10-100 nM
Outline: (§5)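 MCF-7 cells treated 24 h with 0, 10, 50 or 100 nM compound and lysed in RIPA buffer. Equal protein loads separated by 8–12% SDS-PAGE, transferred to nitrocellulose and blocked with 5% milk. Probed overnight at 4 °C with primary antibodies to Cdc25c, Cdc2 and Cyclin B1, then HRP secondary, with ECL detection. Densitometry averaged from two independent experiments.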

[17] = tested on: MCF7; assay: Induction of cell cycle arrest in human MCF7 cells assessed as reduction in Cdc2 expression incubated for 24 hrs by Western blot analysis; type: functional, cell-based; settings: dose 10-100 nM; outline: as §5
[18] = tested on: MCF7; assay: Induction of cell cycle arrest in human MCF7 cells assessed as reduction in CyclinB1 expression incubated for 24 hrs by Western blot analysis; type: functional, cell-based; settings: dose 10-100 nM; outline: as §5
[19] = tested on: MCF7; assay: Reduction in VEGF-A expression in human MCF7 cells at 50 to 100 nM incubated for 24 hrs by Western blot analysis; type: functional, cell-based; settings: dose 50-100 nM
Outline: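 MCF-7 cells treated with compound at various concentrations for 24 h. VEGF-A protein assessed by western blot (RIPA lysis, SDS-PAGE, nitrocellulose transfer, ECL detection) with quantitative densitometry. Mean ± SD, three independent experiments.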

[20] = tested on: HUVEC; assay: Cytotoxicity against HUVEC cells assessed as reduction in cell growth incubated for 72 hrs by MTT assay; type: cell-based; settings: Homo sapiens; outline: as §1
[21] = tested on: HUVEC; assay: Antimigratory activity against human HUVEC assessed as cell migration rate at 0.1 uM incubated for 12 hrs by wound healing assay (reference value: 68.5 %); type: functional
[22] = tested on: HUVEC; assay: Antimigratory activity against human HUVEC assessed as cell migration rate at 0.5 uM incubated for 12 hrs by wound healing assay (reference value: 68.5 %); type: functional
[23] = tested on: HUVEC; assay: Antimigratory activity against human HUVEC assessed as cell migration rate at 1 uM incubated for 12 hrs by wound healing assay (reference value: 68.5 %); type: functional
[24] = tested on: HUVEC; assay: Antimigratory activity against human HUVEC assessed as cell migration rate at 0.1 uM incubated for 24 hrs by wound healing assay (reference value: 100 %); type: functional
[25] = tested on: HUVEC; assay: Antimigratory activity against human HUVEC assessed as cell migration rate at 0.5 uM incubated for 24 hrs by wound healing assay (reference value: 100 %); type: functional
[26] = tested on: HUVEC; assay: Antimigratory activity against human HUVEC assessed as cell migration rate at 1 uM incubated for 24 hrs by wound healing assay (reference value: 100 %); type: functional
[27] = tested on: HUVEC; assay: Antiinvasive activity against human HUVEC incubated for 24 hrs by crystal violet staining based inverted fluorescence microscopic transwell assay; type: functional, cell-based; settings: dose 0.05-1 µM
Outline: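 Transwell inserts pre-coated with Matrigel (5 h, 37 °C). Cells in serum-free medium with 0, 0.05, 0.1, 0.5 or 1 μM compound were added to the upper well at 5 × 10⁵ cells/mL; the lower chamber held ECM with 10% FBS. After 24 h at 37 °C, invaded cells were methanol-fixed, stained with 0.1% crystal violet and counted in three random fields. Mean ± SD, three independent experiments.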

[28] = tested on: HUVEC; assay: Downregulation of MMP-9 protein expression in HUVEC at 0.05 to 1 uM incubated for 24 hrs by Western blot analysis; type: functional; settings: Homo sapiens, dose 0.05-1 µM
Outline: (§6)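 HUVECs exposed to various compound concentrations for 24 h. MMP-9 and TIMP-1 measured by western blot: RIPA lysates, equal protein loads on 8–12% SDS-PAGE, nitrocellulose transfer, primary antibodies overnight at 4 °C, HRP secondary, ECL detection.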

[29] = tested on: HUVEC; assay: Upregulation of TIMP-1 protein expression in HUVEC at 0.05 to 1 uM incubated for 24 hrs by Western blot analysis; type: functional; settings: Homo sapiens, dose 0.05-1 µM; outline: as §6
[30] = tested on: HUVEC; assay: Antivascular activity against HUVEC assessed as reduction in tube formation incubated for 6 hrs by matrigel based inverted fluorescence microscopic analysis; type: functional, cell-based; settings: Homo sapiens, dose 0.1-1 µM
Outline: (§7)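 Matrigel polymerized 30 min at 37 °C. HUVECs in ECM medium with 20% FBS seeded at 5 × 10⁴/well with compound at 0, 0.1, 0.5 or 1 μM. After 6 h, tubule formation was photographed under an inverted microscope (×100).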

[31] = tested on: HUVEC; assay: Antivascular activity against HUVEC assessed as disruption of vascular structure incubated for 6 hrs by matrigel based inverted fluorescence microscopic analysis; type: functional, cell-based; settings: Homo sapiens, dose 0.1-1 µM
Outline: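 Capillary-like networks were formed by HUVECs on Matrigel over 6 h, then exposed to vehicle or compound (0.1, 0.5, 1 μM) in serum-free DMEM for 6 h and photographed. Remaining tubes were counted; disruption = [1 − (tubes treated/tubes vehicle)] × 100%.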

[32] = tested on: MCF7; assay: Disruption of microtubule organization in human MCF7 cells assessed as microtubules shrinkage around the nucleus at 10 nM incubated for 6 hrs by immunofluorescence based laser scanning confocal microscopic analysis; type: functional, cell-based; outline: as §4
[33] = tested on: MCF7; assay: Disruption of microtubule organization in human MCF7 cells assessed as microtubules spindle shrinkage around the centre of the cell at 100 nM incubated for 6 hrs by immunofluorescence based laser scanning confocal microscopic analysis; type: functional; outline: as §4
[34] = tested on: MCF7; assay: Induction of apoptosis in human MCF7 cells; type: functional, cell-based
[35] = tested on: HUVEC; assay: Antivascular activity against HUVEC assessed as reduction in tube formation at 0.1 microM incubated for 6 hrs by matrigel based inverted fluorescence microscopic analysis; type: functional, cell-based; settings: Homo sapiens; outline: as §7
[36] = tested on: HUVEC; assay: Antivascular activity against HUVEC assessed as reduction in tube formation at 1 microM incubated for 6 hrs by matrigel based inverted fluorescence microscopic analysis; type: functional; settings: Homo sapiens; outline: as §7

- IC50 [1]: 16.7 µM
- IC50 [2]: 31.2 µM
- IC50 [3]: 0.7 µM
- IC50 [4]: 0.81 µM
- IC50 [5]: 9.64 µM
SMILES: CCN(c1cc(OC)c(OC)c(OC)c1)c1n[nH]c2nc(OC)ccc12
- IC50 [6]: 8.03 µM

- IC50 [1]: 5.97 µM
- IC50 [2]: > 50 µM
- IC50 [3]: 0.73 µM
- IC50 [4]: 1.37 µM
- IC50 [5]: 6.26 µM
SMILES: CCCN(c1cc(OC)c(OC)c(OC)c1)c1n[nH]c2nc(OC)ccc12
- IC50 [6]: 2.99 µM

SMILES: COc1ccc(/C=C\c2cc(OC)c(OC)c(OC)c2)cc1O [COMBRETASTATIN A4]
- IC50 [1]: 0.029 µM
- IC50 [2]: 0.058 µM
- IC50 [3]: 0.005 µM
- IC50 [4]: 0.034 µM
- IC50 [5]: 0.28 µM
- IC50 [6]: 31.6 µM

- IC50 [1]: > 50 µM
- IC50 [2]: > 50 µM
- IC50 [3]: 6.07 µM
- IC50 [4]: > 50 µM
- IC50 [5]: 6.24 µM
SMILES: COc1ccc2c(Nc3cc(OC)c(OC)c(OC)c3)nn(C)c2n1
- IC50 [6]: 2.43 µM

- IC50 [1]: 2.18 µM
- IC50 [2]: 20.6 µM
- IC50 [3]: 0.18 µM
- IC50 [4]: 2.35 µM
- IC50 [5]: 5.46 µM
SMILES: COc1ccc2c(N(CC3CC3)c3cc(OC)c(OC)c(OC)c3)n[nH]c2n1
- IC50 [6]: 1.29 µM

- IC50 [1]: 26.2 µM
- IC50 [2]: 22.7 µM
- IC50 [3]: 28.4 µM
- IC50 [4]: > 50 µM
- IC50 [5]: > 50 µM
SMILES: COc1ccc2c(N(c3cc(OC)c(OC)c(OC)c3)C3CCCC3)n[nH]c2n1
- IC50 [6]: 10.4 µM

- IC50 [1]: 0.26 µM
- IC50 [2]: 6 µM
- IC50 [3]: 0.21 µM
- IC50 [4]: 0.067 µM
- IC50 [5]: 4.79 µM
- IC50 [7]: 14 µM
SMILES: COc1ccc2c(N(C)c3cc(OC)c(OC)c(OC)c3)n[nH]c2n1
- IC50 [6]: 23.4 µM
- inhibition [8]: Dose-dependent effect
- Activity [9]: Dose-dependent effect
- Activity [10]: 26.47%
- Activity [11]: 10.02%
- Activity [12]: 63.5%
- Activity [13]: 9.16%
- Activity [14]: 10.11%
- Activity [15]: 80.73%
- Activity [16]: Dose-dependent effect
- Activity [17]: Dose-dependent effect
- Activity [18]: Dose-dependent effect
- inhibition [19]: Active
- IC50 [20]: 23.5 µM
- Activity [21]: 12.4%
- Activity [22]: 11.3%
- Activity [23]: 10.9%
- Activity [24]: 26.4%
- Activity [25]: 26.6%
- Activity [26]: 22.4%
- Activity [27]: Dose-dependent effect
- inhibition [28]: Active
- Activity [29]: Active
- Activity [30]: Dose-dependent effect
- Activity [31]: Dose-dependent effect
- Activity [32]: Active
- Activity [33]: Active
- Activity [34]: inactive
- Activity [35]: Active
- inhibition at 1 µM [36]: 100%

- IC50 [1]: 3.66 µM
- IC50 [2]: 31.8 µM
- IC50 [3]: 1.77 µM
- IC50 [4]: 1.72 µM
- IC50 [5]: > 50 µM
SMILES: COCCN(c1cc(OC)c(OC)c(OC)c1)c1n[nH]c2nc(OC)ccc12
- IC50 [6]: 30.9 µM
